ChEMBL document CHEMBL4428081, “Selective AKR1C3 Inhibitors Potentiate Chemotherapeutic Activity in Multiple Acute Myeloid Leukemia (AML) Cell Lines” (ACS Med Chem Lett, 2016)
Calls of active or inactive are those of the source. No cut-off for these calls is given here.

Legend:
HL-60 = assay: Cytotoxicity against human HL60 cells assessed as reduction in cell viability up to 100 uM at 72 hrs by MTS assay; type: functional, cell-based
Outline: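 HL-60 human acute promyelocytic leukemia cells exposed to AKR1C3 inhibitor alone, with no chemotherapeutic, over a range up to 100 μM. Lower working range was 0.1–1 μM. Read-out was cell viability relative to untreated control.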

KG-1a = assay: Cytotoxicity against human KG1a cells expressing AKR1C3 assessed as reduction in cell viability at >25 uM at 72 hrs by MTS assay; type: functional, cell-based
[1] = target: T1, Aldo-keto reductase family 1 member C3 (Homo sapiens) (UniProt P42330); assay: Inhibition of AKR1C3 in human HL60 cells assessed as potentiation of etoposide-induced cytotoxicity by measuring reduction in cell viability at 0.1 uM coincubated with etoposide at 1 uM after 72 hrs by MTS assay (reference value: 40%); type: cell-based
T1 sequence (whole entry): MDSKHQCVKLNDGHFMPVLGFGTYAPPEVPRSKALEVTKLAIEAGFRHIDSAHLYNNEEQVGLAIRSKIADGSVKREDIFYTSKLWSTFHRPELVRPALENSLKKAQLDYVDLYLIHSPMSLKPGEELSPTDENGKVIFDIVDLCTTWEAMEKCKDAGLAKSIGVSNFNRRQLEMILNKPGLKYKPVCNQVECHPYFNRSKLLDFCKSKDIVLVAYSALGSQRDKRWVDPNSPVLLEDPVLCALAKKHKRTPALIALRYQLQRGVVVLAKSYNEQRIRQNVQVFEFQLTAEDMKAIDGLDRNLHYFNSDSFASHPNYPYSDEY
Outline: (§1)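 HL-60 or KG1a cells were coincubated with inhibitor and etoposide for 72 h, then cell viability was read. Values are mean ± SD (n = 6). Treatments were compared with control by two-tailed t test.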

[2] = target: T1, Aldo-keto reductase family 1 member C3 (Homo sapiens); assay: Inhibition of AKR1C3 in human KG1a cells assessed as potentiation of etoposide-induced cytotoxicity by measuring reduction in cell viability at 0.1 uM coincubated with etoposide at 1 uM after 72 hrs by MTS assay; type: cell-based; outline: as §1
[3] = target: T1, Aldo-keto reductase family 1 member C3 (Homo sapiens); assay: Inhibition of AKR1C3 in human HL60 cells assessed as potentiation of etoposide-induced cytotoxicity by measuring reduction in cell viability pre-treated with 0.1 to 1 uM compound for 24 hrs followed by 1 uM etoposide exposure for additional 72 hrs by MTS assay; type: cell-based
CCRF-CEM = assay: Cytotoxicity against human CCRF-CEM cells at 10 uM after 48 hrs by sulforhodamine B assay; type: functional, cell-based
HL-60(TB) = assay: Cytotoxicity against human HL-60(TB) cells at 10 uM after 48 hrs by sulforhodamine B assay; type: functional, cell-based
Outline: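 Single-concentration (10 μM) test run within the National Cancer Institute 60 cancer cell line screen, with HL-60 as one panel member.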

K562 = assay: Cytotoxicity against human K562 cells at 10 uM after 48 hrs by sulforhodamine B assay; type: functional, cell-based
MOLT-4 = assay: Cytotoxicity against human MOLT4 cells at 10 uM after 48 hrs by sulforhodamine B assay; type: functional, cell-based
RPMI-8226 = assay: Cytotoxicity against human RPMI8226 cells at 10 uM after 48 hrs by sulforhodamine B assay; type: functional, cell-based
SR = assay: Cytotoxicity against human SR cells at 10 uM after 48 hrs by sulforhodamine B assay; type: functional, cell-based
Outline: (§2)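 NCI 60 cancer cell line panel screen run at a single concentration of 10 μM.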

A549 = assay: Cytotoxicity against human A549/ATCC cells at 10 uM after 48 hrs by sulforhodamine B assay; type: functional, cell-based
HOP-62 = assay: Cytotoxicity against human HOP62 cells at 10 uM after 48 hrs by sulforhodamine B assay; type: functional, cell-based
HOP-92 = assay: Cytotoxicity against human HOP92 cells at 10 uM after 48 hrs by sulforhodamine B assay; type: functional, cell-based
NCI-H226 = assay: Cytotoxicity against human NCI-H226 cells at 10 uM after 48 hrs by sulforhodamine B assay; type: functional, cell-based
NCI-H23 = assay: Cytotoxicity against human NCI-H23 cells at 10 uM after 48 hrs by sulforhodamine B assay; type: functional, cell-based
NCI-H322M = assay: Cytotoxicity against human NCI-H322M cells at 10 uM after 48 hrs by sulforhodamine B assay; type: functional, cell-based
NCI-H460 = assay: Cytotoxicity against human NCI-H460 cells at 10 uM after 48 hrs by sulforhodamine B assay; type: functional, cell-based
NCI-H522 = assay: Cytotoxicity against human NCI-H522 cells at 10 uM after 48 hrs by sulforhodamine B assay; type: functional, cell-based
COLO 205 = assay: Cytotoxicity against human COLO205 cells at 10 uM after 48 hrs by sulforhodamine B assay; type: functional, cell-based
HCC 2998 = assay: Cytotoxicity against human HCC2998 cells at 10 uM after 48 hrs by sulforhodamine B assay; type: functional, cell-based
HCT-116 = assay: Cytotoxicity against human HCT116 cells at 10 uM after 48 hrs by sulforhodamine B assay; type: functional, cell-based
HCT-15 = assay: Cytotoxicity against human HCT15 cells at 10 uM after 48 hrs by sulforhodamine B assay; type: functional, cell-based
KM12 = assay: Cytotoxicity against human KM12 cells at 10 uM after 48 hrs by sulforhodamine B assay; type: functional, cell-based
SW-620 = assay: Cytotoxicity against human SW620 cells at 10 uM after 48 hrs by sulforhodamine B assay; type: functional, cell-based; outline: as §2
SF-268 = assay: Cytotoxicity against human SF268 cells at 10 uM after 48 hrs by sulforhodamine B assay; type: functional, cell-based
SF-295 = assay: Cytotoxicity against human SF295 cells at 10 uM after 48 hrs by sulforhodamine B assay; type: functional, cell-based
SF-539 = assay: Cytotoxicity against human SF539 cells at 10 uM after 48 hrs by sulforhodamine B assay; type: functional, cell-based
SNB-19 = assay: Cytotoxicity against human SNB19 cells at 10 uM after 48 hrs by sulforhodamine B assay; type: functional, cell-based; outline: as §2
SNB-75 = assay: Cytotoxicity against human SNB75 cells at 10 uM after 48 hrs by sulforhodamine B assay; type: functional, cell-based; outline: as §2
U-251 = assay: Cytotoxicity against human U251 cells at 10 uM after 48 hrs by sulforhodamine B assay; type: functional, cell-based; outline: as §2
LOX IMVI = assay: Cytotoxicity against human LOXIMVI cells at 10 uM after 48 hrs by sulforhodamine B assay; type: functional, cell-based
Malme-3M = assay: Cytotoxicity against human MALME-3M cells at 10 uM after 48 hrs by sulforhodamine B assay; type: functional, cell-based
M14 = assay: Cytotoxicity against human M14 cells at 10 uM after 48 hrs by sulforhodamine B assay; type: functional, cell-based
MDA-MB-435 = assay: Cytotoxicity against human MDA-MB-435 cells at 10 uM after 48 hrs by sulforhodamine B assay; type: functional, cell-based
SK-MEL-2 = assay: Cytotoxicity against human SK-MEL-2 cells at 10 uM after 48 hrs by sulforhodamine B assay; type: functional, cell-based
SK-MEL-28 = assay: Cytotoxicity against human SK-MEL-28 cells at 10 uM after 48 hrs by sulforhodamine B assay; type: functional, cell-based
SK-MEL-5 = assay: Cytotoxicity against human SK-MEL-5 cells at 10 uM after 48 hrs by sulforhodamine B assay; type: functional, cell-based
UACC-257 = assay: Cytotoxicity against human UACC257 cells at 10 uM after 48 hrs by sulforhodamine B assay; type: functional, cell-based; outline: as §2
UACC-62 = assay: Cytotoxicity against human UACC62 cells at 10 uM after 48 hrs by sulforhodamine B assay; type: functional, cell-based; outline: as §2
IGROV-1 = assay: Cytotoxicity against human IGROV1 cells at 10 uM after 48 hrs by sulforhodamine B assay; type: functional, cell-based
OVCAR-3 = assay: Cytotoxicity against human OVCAR3 cells at 10 uM after 48 hrs by sulforhodamine B assay; type: functional, cell-based
OVCAR-4 = assay: Cytotoxicity against human OVCAR4 cells at 10 uM after 48 hrs by sulforhodamine B assay; type: functional, cell-based
OVCAR-5 = assay: Cytotoxicity against human OVCAR5 cells at 10 uM after 48 hrs by sulforhodamine B assay; type: functional, cell-based
OVCAR-8 = assay: Cytotoxicity against human OVCAR8 cells at 10 uM after 48 hrs by sulforhodamine B assay; type: functional, cell-based
NCI/ADR-RES = assay: Cytotoxicity against human NCI-ADR-RES cells at 10 uM after 48 hrs by sulforhodamine B assay; type: functional, cell-based
786-0 = assay: Cytotoxicity against human 786-0 cells at 10 uM after 48 hrs by sulforhodamine B assay; type: functional, cell-based
A498 = assay: Cytotoxicity against human A498 cells at 10 uM after 48 hrs by sulforhodamine B assay; type: functional, cell-based
ACHN = assay: Cytotoxicity against human ACHN cells at 10 uM after 48 hrs by sulforhodamine B assay; type: functional, cell-based
CAKI-1 = assay: Cytotoxicity against human Caki1 cells at 10 uM after 48 hrs by sulforhodamine B assay; type: functional, cell-based
RXF 393 = assay: Cytotoxicity against human RXF393 cells at 10 uM after 48 hrs by sulforhodamine B assay; type: functional, cell-based
SN12C = assay: Cytotoxicity against human SN12C cells at 10 uM after 48 hrs by sulforhodamine B assay; type: functional, cell-based
TK-10 = assay: Cytotoxicity against human TK10 cells at 10 uM after 48 hrs by sulforhodamine B assay; type: functional, cell-based; outline: as §2
UO-31 = assay: Cytotoxicity against human UO31 cells at 10 uM after 48 hrs by sulforhodamine B assay; type: functional, cell-based; outline: as §2
PC-3 = assay: Cytotoxicity against human PC3 cells at 10 uM after 48 hrs by sulforhodamine B assay; type: functional, cell-based
DU-145 = assay: Cytotoxicity against human DU145 cells at 10 uM after 48 hrs by sulforhodamine B assay; type: functional, cell-based
MCF7 = assay: Cytotoxicity against human MCF7 cells at 10 uM after 48 hrs by sulforhodamine B assay; type: functional, cell-based
MDA-MB-231 = assay: Cytotoxicity against human MDA-MB-231 cells at 10 uM after 48 hrs by sulforhodamine B assay; type: functional, cell-based
Hs-578T = assay: Cytotoxicity against human Hs 578T cells at 10 uM after 48 hrs by sulforhodamine B assay; type: functional, cell-based
T47D = assay: Cytotoxicity against human T47D cells at 10 uM after 48 hrs by sulforhodamine B assay; type: functional, cell-based; outline: as §2
MDA-MB-468 = assay: Cytotoxicity against human MDA-MB-468 cells at 10 uM after 48 hrs by sulforhodamine B assay; type: functional, cell-based
[4] = target: Aldo-keto reductase family 1 member C3 (Homo sapiens, UniProt P42330); assay: Inhibition of N-terminal His6-tagged human recombinant AKR1C3 in presence of NADPH by fluorescence assay

**Q.** For `CC(C)=CCc1ccc(/C=C/C(=O)O)cc1OC(=O)CCc1ccccc1`, which Activity (HL-60) is on record?
**A.** inactive

**Q.** And the Activity (KG-1a)?
**A.** Active

**Q.** And the Activity [1]?
**A.** 80%

**Q.** And the Activity [2]?
**A.** 54%

**Q.** What about the Activity [3] of the same compound?
**A.** 80 to 95%

**Q.** What does the source list for `CC(C)=CCc1cc(/C=C/C(=O)O)ccc1OC(=O)CCc1ccccc1`?
**A.** Activity (CCRF-CEM): inactive; Activity (HL-60(TB)): inactive; Activity (K562): inactive; Activity (MOLT-4): inactive; Activity (RPMI-8226): inactive; Activity (SR): inactive; Activity (A549): inactive; Activity (HOP-62): inactive; Activity (HOP-92): inactive; Activity (NCI-H226): inactive; Activity (NCI-H23): inactive; Activity (NCI-H322M): inactive; Activity (NCI-H460): inactive; Activity (NCI-H522): inactive; Activity (COLO 205): inactive; Activity (HCC 2998): inactive; Activity (HCT-116): inactive; Activity (HCT-15): inactive; Activity (KM12): inactive; Activity (SW-620): inactive; Activity (SF-268): inactive; Activity (SF-295): inactive; Activity (SF-539): inactive; Activity (SNB-19): inactive; Activity (SNB-75): inactive; Activity (U-251): inactive; Activity (LOX IMVI): inactive; Activity (Malme-3M): inactive; Activity (M14): inactive; Activity (MDA-MB-435): inactive; Activity (SK-MEL-2): inactive; Activity (SK-MEL-28): inactive; Activity (SK-MEL-5): inactive; Activity (UACC-257): inactive; Activity (UACC-62): inactive; Activity (IGROV-1): inactive; Activity (OVCAR-3): inactive; Activity (OVCAR-4): inactive; Activity (OVCAR-5): inactive; Activity (OVCAR-8): inactive; Activity (NCI/ADR-RES): inactive; Activity (786-0): inactive; Activity (A498): inactive; Activity (ACHN): inactive; Activity (CAKI-1): inactive; Activity (RXF 393): inactive; Activity (SN12C): inactive; Activity (TK-10): inactive; Activity (UO-31): inactive; Activity (PC-3): inactive; Activity (DU-145): inactive; Activity (MCF7): inactive; Activity (MDA-MB-231): inactive; Activity (Hs-578T): inactive; Activity (T47D): inactive; Activity (MDA-MB-468): inactive; Activity (HL-60): inactive; Activity (KG-1a): Active; Activity [1]: 70%; Activity [3]: 80 to 95%

**Q.** With `C[C@@H]1C(O)=C(C(N)=O)C(=O)[C@@]2(O)C(O)=C3C(=O)c4c(O)cccc4[C@@](C)(O)[C@H]3C[C@@H]12` as the compound, how does the IC50 [4] read?
**A.** 501 nM
